Experimental data as given in ChEMBL document CHEMBL5108036, “A concise SAR-analysis of antimicrobial cationic amphipathic barbiturates for an improved activity-toxicity profile” (Eur J Med Chem, 2022).

How the values were obtained:
[1] = test system: Staphylococcus aureus; test: Antibacterial activity against Staphylococcus aureus ATCC 9144 incubated for 48 hrs and measured by broth microdilution assay; format: functional
In short: (§1)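 MICs in µg/mL were measured against the reference strains S. aureus ATCC 9144, B. subtilis 168, E. coli ATCC 25922 and P. aeruginosa ATCC 27853. Compounds were tested as di-TFA salts.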

[2] = test system: Bacillus subtilis; test: Antibacterial activity against Bacillus subtilis 168 incubated for 48 hrs and measured by broth microdilution assay; format: functional; in short: as §1
[3] = test system: Escherichia coli; test: Antibacterial activity against Escherichia coli ATCC 25922 incubated for 48 hrs and measured by broth microdilution assay; format: functional; in short: as §1
[4] = test system: Pseudomonas aeruginosa; test: Antibacterial activity against Pseudomonas aeruginosa ATCC 27853 incubated for 48 hrs and measured by broth microdilution assay; format: functional; in short: as §1
[5] = Hemolytic activity in human RBC measured after 1 hr by microplate reader method; format: toxicity, cell-based, Erythrocyte; settings: human, human red blood cells (erythrocytes)
In short: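 Human red blood cell lysis was used as the cytotoxicity read-out, expressed as EC50 in µg/mL. The highest concentration tested was 500 µM. Compounds were tested as di-TFA salts.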

Which results are given for `NCCCN1C(=O)N(CCCN)C(=O)C(Cc2ccc3cc(Br)ccc3n2)(Cc2ccc3cc(Br)ccc3n2)C1=O.O=C(O)C(F)(F)F.O=C(O)C(F)(F)F`?
MIC [1]: 32 µg/mL; MIC [2]: 8 µg/mL; MIC [3]: 64 µg/mL; MIC [4]: 256 µg/mL; EC50 at 1 h [5]: > 455 µg/mL

Which results are given for `NCCCCN1C(=O)N(CCCCN)C(=O)C(Cc2c(Br)cc(Br)cc2Br)(Cc2c(Br)cc(Br)cc2Br)C1=O.O=C(O)C(F)(F)F.O=C(O)C(F)(F)F`?
MIC [1]: 2 µg/mL; MIC [2]: 2 µg/mL; MIC [3]: 4 µg/mL; MIC [4]: 4 µg/mL; EC50 at 1 h [5]: 30 µg/mL

With `CCCCCCC1(Cc2cc(Br)cc(Br)c2)C(=O)N(CCCCNC(=N)N)C(=O)N(CCCCNC(=N)N)C1=O.O=C(O)C(F)(F)F.O=C(O)C(F)(F)F` (configuration not stated) as the compound, how does the MIC [1] read?
Its MIC is 2 µg/mL.

What about the MIC [2] of the same compound?
The MIC was 4 µg/mL.

And the MIC [3]?
Its MIC is 4 µg/mL.

And the MIC [4]?
Its MIC is 8 µg/mL.

And the EC50 at 1 h [5]?
Its EC50 at 1 h is 58 µg/mL.

For `N[C@H]1CC[C@@H](N2C(=O)N([C@H]3CC[C@@H](N)CC3)C(=O)C(Cc3cc(Br)cc(Br)c3)(Cc3cc(Br)cc(Br)c3)C2=O)CC1.O=C(O)C(F)(F)F.O=C(O)C(F)(F)F`, which MIC [1] is on record?
Its MIC is 4 µg/mL.

What about the MIC [2] of the same compound?
The MIC was 4 µg/mL.

And the MIC [3]?
The MIC was 4 µg/mL.

What about the MIC [4] of the same compound?
The MIC was 8 µg/mL.

And the EC50 at 1 h [5]?
Its EC50 at 1 h is 15 µg/mL.

For `NCCCCCN1C(=O)N(CCCCCN)C(=O)C(Cc2cc(Br)cc(Br)c2)(Cc2cc(Br)cc(Br)c2)C1=O.O=C(O)C(F)(F)F.O=C(O)C(F)(F)F`, which MIC [1] is on record?
Its MIC is 4 µg/mL.

And the MIC [2]?
The MIC was 4 µg/mL.

And the MIC [3]?
The MIC was 8 µg/mL.

What about the MIC [4] of the same compound?
The MIC was 8 µg/mL.

And the EC50 at 1 h [5]?
Its EC50 at 1 h is 24 µg/mL.

For `CCCCCCC1(CCCCCC)C(=O)N(CCCCNC(=N)N)C(=O)N(CCCCNC(=N)N)C1=O.O=C(O)C(F)(F)F.O=C(O)C(F)(F)F`, which MIC [1] is on record?
Its MIC is 2 µg/mL.

And the MIC [2]?
The MIC was 2 µg/mL.

What about the MIC [3] of the same compound?
The MIC was 4 µg/mL.

And the MIC [4]?
Its MIC is 16 µg/mL.

And the EC50 at 1 h [5]?
Its EC50 at 1 h is 143 µg/mL.

For `NCCCCN1C(=O)N(CCCCN)C(=O)C(Cc2ccc3cc(Br)ccc3n2)(Cc2ccc3cc(Br)ccc3n2)C1=O.O=C(O)C(F)(F)F.O=C(O)C(F)(F)F`, which MIC [1] is on record?
Its MIC is 16 µg/mL.

And the MIC [2]?
Its MIC is 4 µg/mL.

What about the MIC [3] of the same compound?
The MIC was 256 µg/mL.

What about the MIC [4] of the same compound?
Its MIC is 256 µg/mL.

And the EC50 at 1 h [5]?
Its EC50 at 1 h is greater than 469 µg/mL.

For `N=C(N)NCCCCN1C(=O)N(CCCCNC(=N)N)C(=O)C(Cc2cc(Br)c(Br)cc2Br)(Cc2cc(Br)c(Br)cc2Br)C1=O.O=C(O)C(F)(F)F.O=C(O)C(F)(F)F`, which MIC [1] is on record?
The MIC was 4 µg/mL.

What about the MIC [2] of the same compound?
Its MIC is 4 µg/mL.

What about the MIC [3] of the same compound?
The MIC was 4 µg/mL.

What about the MIC [4] of the same compound?
The MIC was 8 µg/mL.

What about the EC50 at 1 h [5] of the same compound?
Its EC50 at 1 h is 32 µg/mL.

With `N=C(N)NCCCCN1C(=O)N(CCCCNC(=N)N)C(=O)C(Cc2cc(Br)cc(Br)c2)(Cc2ccc(Br)c3ccccc23)C1=O.O=C(O)C(F)(F)F.O=C(O)C(F)(F)F` (configuration not stated) as the compound, how does the MIC [1] read?
Its MIC is 1 µg/mL.

What about the MIC [2] of the same compound?
The MIC was 4 µg/mL.

What about the MIC [3] of the same compound?
Its MIC is 4 µg/mL.

What about the MIC [4] of the same compound?
Its MIC is 8 µg/mL.

What about the EC50 at 1 h [5] of the same compound?
Its EC50 at 1 h is 58 µg/mL.

Which results are given for `NCCCCN1C(=O)N(CCCCN)C(=O)C(Cc2ccc3ccccc3n2)(Cc2ccc3ccccc3n2)C1=O.O=C(O)C(F)(F)F.O=C(O)C(F)(F)F`?
MIC [1]: 256 µg/mL; MIC [2]: 64 µg/mL; MIC [3]: > 256 µg/mL; MIC [4]: > 256 µg/mL; EC50 at 1 h [5]: > 390 µg/mL

What does the source list for `NCCCN1C(=O)N(CCCN)C(=O)C(Cc2ccc(C(F)(F)F)cc2)(Cc2ccc(C(F)(F)F)cc2)C1=O.O=C(O)C(F)(F)F.O=C(O)C(F)(F)F`?
MIC [1]: 64 µg/mL; MIC [2]: 16 µg/mL; MIC [3]: 64 µg/mL; MIC [4]: 128 µg/mL; EC50 at 1 h [5]: > 393 µg/mL

Which results are given for `N=C(N)NCCCCN1C(=O)N(CCCCNC(=N)N)C(=O)C(Cc2ccc3cc(Br)ccc3n2)(Cc2ccc3cc(Br)ccc3n2)C1=O.O=C(O)C(F)(F)F.O=C(O)C(F)(F)F`?
MIC [1]: 2 µg/mL; MIC [2]: 4 µg/mL; MIC [3]: 16 µg/mL; MIC [4]: 128 µg/mL; EC50 at 1 h [5]: 461 µg/mL

For `NCCCN1C(=O)N(CCCN)C(=O)C(Cc2ccc(Br)c3ccccc23)(Cc2ccc(Br)c3ccccc23)C1=O.O=C(O)C(F)(F)F.O=C(O)C(F)(F)F`, which MIC [1] is on record?
Its MIC is 2 µg/mL.

What about the MIC [2] of the same compound?
Its MIC is 2 µg/mL.

What about the MIC [3] of the same compound?
The MIC was 4 µg/mL.

What about the MIC [4] of the same compound?
The MIC was 4 µg/mL.

What about the EC50 at 1 h [5] of the same compound?
The EC50 at 1 h was 23 µg/mL.

For `NCCN1C(=O)N(CCN)C(=O)C(Cc2cc(Br)cc(Br)c2)(Cc2cc(Br)cc(Br)c2)C1=O.O=C(O)C(F)(F)F.O=C(O)C(F)(F)F`, which MIC [1] is on record?
The MIC was 4 µg/mL.

What about the MIC [2] of the same compound?
Its MIC is 4 µg/mL.

And the MIC [3]?
Its MIC is 4 µg/mL.

What about the MIC [4] of the same compound?
Its MIC is 8 µg/mL.

And the EC50 at 1 h [5]?
The EC50 at 1 h was 39 µg/mL.

Which MIC [1] does the source give for `NCCCCN1C(=O)N(CCCCN)C(=O)C(Cc2cc(Br)cc(Br)c2)(C2CCCC2)C1=O.O=C(O)C(F)(F)F.O=C(O)C(F)(F)F` here?
Its MIC is 16 µg/mL.

And the MIC [2]?
Its MIC is 8 µg/mL.

What about the MIC [3] of the same compound?
Its MIC is 64 µg/mL.

What about the MIC [4] of the same compound?
The MIC was 64 µg/mL.

What about the EC50 at 1 h [5] of the same compound?
Its EC50 at 1 h is greater than 407 µg/mL.

With `NCCCCN1C(=O)N(CCCCN)C(=O)C(Cc2ccc(Br)c3ccccc23)(Cc2ccc(Br)c3ccccc23)C1=O.O=C(O)C(F)(F)F.O=C(O)C(F)(F)F` as the compound, how does the MIC [1] read?
The MIC was 2 µg/mL.

What about the MIC [2] of the same compound?
Its MIC is 2 µg/mL.

And the MIC [3]?
Its MIC is 4 µg/mL.

What about the MIC [4] of the same compound?
The MIC was 4 µg/mL.

And the EC50 at 1 h [5]?
Its EC50 at 1 h is 27 µg/mL.

Which results are given for `O=C(O)c1cn(C2CC2)c2cc(N3CCNCC3)c(F)cc2c1=O` [CIPROFLOXACIN]?
MIC [2]: < 0.03 µg/mL; MIC [3]: < 0.03 µg/mL
